Compound activity: PubChem, Broad Institute
These entries were drawn from the full list.
PGC1a acetyl up: compounds raising PGC1a acetylation signal, primary screen, PGC1a modulator project, cell-based, U2OS, AlphaScreen, signal-increasing mode; overnight; activation, % at 15.6 µM; 350,000 compounds, 0.21% hits;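 active = every replicate reaching activation of at least 50%, whatever the mean replicate activation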;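 also: hits raise the AlphaScreen acetylation signal above neutral controls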
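Test system: U2OS cells expressing flag-PGC1a plus GCN5; Amount: 7000 U2OS cells per well; Compound: single test concentration per compound; Incubation: compound overnight at 37 °C, each detection step 1 h RT; Signal: AlphaScreen lysate read.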
Active calls of the source: *.

For NC(=O)c1ccccc1NC(=O)/C=C/C(=O)O the results were PGC1a acetyl up 62.3*.
CC(=O)c1coc2c1cc(O)c1ccccc12 was read as PGC1a acetyl up 62.7*.
O=C1Nc2ccccc2N=C(c2ccccc2)C1N(Cc1ccc(F)cc1)C(=O)c1cccnc1 (centres undefined) was read as PGC1a acetyl up -40.5.
CC1CCCN(C(=O)Cc2ccc(F)cc2)C1 (centres undefined) was read as PGC1a acetyl up -75.3.
Screening O=C(N/N=C/c1ccc(OC2CSC2)cc1)c1ccc(CN2CCOCC2)cc1 returned PGC1a acetyl up -42.0.
`CCN(CCNc1ccc(Cl)cc1[N+](=O)[O-])C(=O)c1cc([N+](=O)[O-])c(N(C)C)cc1OC` gave PGC1a acetyl up -51.5.
CS(=O)(=O)N1CCCC(C(=O)NCc2ccccn2)C1 (centres undefined) was read as PGC1a acetyl up -46.7.
`CCC1NC(=S)N(C2CCCCC2)C1=O` (centres undefined) gave PGC1a acetyl up -55.4.
`O=C(c1ccc(N2CCCC2=O)cc1)N1CCCCCC1` gave PGC1a acetyl up -41.8.
Screening CC(C)C#Cc1cnc2c(c1)C(=O)N([C@H](C)CO)C[C@H](C)[C@H](CN(C)C(=O)c1ccccn1)O2 returned PGC1a acetyl up -44.8.
For COc1ccc(CN(C)C[C@H]2Oc3ccc(NC(=O)Cc4cn(C)c5ccccc45)cc3CC(=O)N([C@@H](C)CO)C[C@@H]2C)cc1 the results were PGC1a acetyl up -40.9.
For COc1cccc(-n2c(Cc3cc(=O)[nH]c(=O)[nH]3)nnc2SCc2cccc(C(F)(F)F)c2)c1 the results were PGC1a acetyl up -42.0.
Screening CO[C@@H]1CN(C)C(=O)c2ccc(NC(C)=O)cc2OC[C@@H](C)N(C(=O)Cc2cccnc2)C[C@@H]1C returned PGC1a acetyl up -46.9.
`CCOC(=O)N1CCN(C(=O)C(NS(=O)(=O)c2cccc3nsnc23)c2ccccc2)CC1` (centres undefined) gave PGC1a acetyl up 59.0*.
`CC(=O)Nc1ccc(S(=O)(=O)N2CCN(c3ccccn3)CC2)cc1` gave PGC1a acetyl up -52.8.
COc1ccc(NC(=O)c2ccc3c(c2)OCO3)cc1Cl was read as PGC1a acetyl up -42.0.
COc1cccc(OC)c1NC(=O)C1CCCN1C(=O)NCc1ccccc1 (centres undefined) was read as PGC1a acetyl up -96.9.
COc1ccc(/C=N/Nc2nc3ccccc3[nH]2)c(OC)c1OC was read as PGC1a acetyl up -50.3.
`O=C(Nc1ccccc1-c1ccccc1)NC1CC2CCCC(C1)N2Cc1ccc(F)cc1` (centres undefined) gave PGC1a acetyl up -42.2.
CN(c1cccc(NS(=O)(=O)c2cccs2)c1)S(C)(=O)=O was read as PGC1a acetyl up -50.7.
`C=CCn1c(C)cc(C(=O)Cn2ncc(Cl)c(Cl)c2=O)c1C` gave PGC1a acetyl up -41.1.
`CC(C)(C)c1ccc(NC(=O)N2CCN(c3ccc([N+](=O)[O-])cn3)CC2)cc1` gave PGC1a acetyl up 191.5*.
For On1onc2c3cc(-c4ccccc4)nc3ccc21 the results were PGC1a acetyl up 620.5*.
Screening COc1cc(CN2C[C@@H]3N[C@H](C2)C3c2ccc(/C=C/c3ccccc3)cc2)cc(OC)c1 (some centres undefined) returned PGC1a acetyl up 89.1*.
Screening COc1ccc(CCNC(=O)c2ccc(Cl)cc2)cc1 returned PGC1a acetyl up 81.1*.
Screening Cc1noc(C)c1NC(=O)Nc1ccc2c(c1)C(=O)N([C@H](C)CO)C[C@@H](C)[C@@H](CN(C)S(=O)(=O)c1ccc(F)cc1)OCCCC[C@@H](C)O2 returned PGC1a acetyl up -42.2.
Screening Cn1nc([N+](=O)[O-])nc1S(C)(=O)=O returned PGC1a acetyl up 95.0*.
For CN(C)c1ccc(Sc2ccc3nc(N)nc(N)c3c2)cc1 the results were PGC1a acetyl up -45.8.
O=C(Nc1ccc(C(F)(F)F)cc1)N1C[C@@H]2N[C@H](C1)C2c1ccc(-c2cccc(F)c2)cc1 (some centres undefined) was read as PGC1a acetyl up -62.5.
`CCC(=O)N[C@H]1CC[C@H](CC(=O)OC)O[C@H]1CO` gave PGC1a acetyl up -43.4.
CC1CC(C)CN(S(=O)(=O)c2ccc(C(=O)NCCCn3ccnc3)cc2)C1 (centres undefined) was read as PGC1a acetyl up 579.5*.
Screening C=CCN1C(=O)N(/C=C/C)c2cccc3cccc1c23 returned PGC1a acetyl up 59.6*.
Screening N#Cc1c(-c2cccc(Br)c2)cc(-c2ccco2)[nH]c1=O returned PGC1a acetyl up -42.6.
For Clc1ccc2nc(COc3ccccc3)[nH]c2c1 the results were PGC1a acetyl up 88.9*.
N#C/C(=C\C=C\c1ccccc1[N+](=O)[O-])C(=O)NCc1ccccc1 was read as PGC1a acetyl up 127.6*.
`CCOC(=O)NC(=S)Nc1cccc(NC(=S)NC(=O)OCC)c1` gave PGC1a acetyl up -40.5.
`COc1ccc(CN(Cc2cccn2C)S(=O)(=O)c2ccccc2)cc1` gave PGC1a acetyl up -74.3.
COc1ccccc1C#Cc1ccc([C@H]2[C@H](C#N)N(C(=O)C3CCCC3)[C@H]2CO)cc1 was read as PGC1a acetyl up -64.9.
